Assay results taken from ChEMBL document CHEMBL3108700, “Designing anti-inflammatory drugs from parasitic worms: a synthetic small molecule analogue of the Acanthocheilonema viteae product ES-62 prevents development of collagen-induced arthritis” (J Med Chem, 2013).
Activity calls are given as the source filed them. The rule behind the calls is not given here.

Assays:
[1] = biological target: T1, Toll-like receptor 9 (Mus musculus) (UniProt Q9EQU3); assay: Inhibition of TLR9 in BALB/c mouse BMDM assessed as downregulation of CpG-stimulated IL-6 level at 5 ug/ml preincubated for 18 hrs followed by CpG challenge measured after 24 hrs by ELISA relative to control
T1 sequence (whole entry): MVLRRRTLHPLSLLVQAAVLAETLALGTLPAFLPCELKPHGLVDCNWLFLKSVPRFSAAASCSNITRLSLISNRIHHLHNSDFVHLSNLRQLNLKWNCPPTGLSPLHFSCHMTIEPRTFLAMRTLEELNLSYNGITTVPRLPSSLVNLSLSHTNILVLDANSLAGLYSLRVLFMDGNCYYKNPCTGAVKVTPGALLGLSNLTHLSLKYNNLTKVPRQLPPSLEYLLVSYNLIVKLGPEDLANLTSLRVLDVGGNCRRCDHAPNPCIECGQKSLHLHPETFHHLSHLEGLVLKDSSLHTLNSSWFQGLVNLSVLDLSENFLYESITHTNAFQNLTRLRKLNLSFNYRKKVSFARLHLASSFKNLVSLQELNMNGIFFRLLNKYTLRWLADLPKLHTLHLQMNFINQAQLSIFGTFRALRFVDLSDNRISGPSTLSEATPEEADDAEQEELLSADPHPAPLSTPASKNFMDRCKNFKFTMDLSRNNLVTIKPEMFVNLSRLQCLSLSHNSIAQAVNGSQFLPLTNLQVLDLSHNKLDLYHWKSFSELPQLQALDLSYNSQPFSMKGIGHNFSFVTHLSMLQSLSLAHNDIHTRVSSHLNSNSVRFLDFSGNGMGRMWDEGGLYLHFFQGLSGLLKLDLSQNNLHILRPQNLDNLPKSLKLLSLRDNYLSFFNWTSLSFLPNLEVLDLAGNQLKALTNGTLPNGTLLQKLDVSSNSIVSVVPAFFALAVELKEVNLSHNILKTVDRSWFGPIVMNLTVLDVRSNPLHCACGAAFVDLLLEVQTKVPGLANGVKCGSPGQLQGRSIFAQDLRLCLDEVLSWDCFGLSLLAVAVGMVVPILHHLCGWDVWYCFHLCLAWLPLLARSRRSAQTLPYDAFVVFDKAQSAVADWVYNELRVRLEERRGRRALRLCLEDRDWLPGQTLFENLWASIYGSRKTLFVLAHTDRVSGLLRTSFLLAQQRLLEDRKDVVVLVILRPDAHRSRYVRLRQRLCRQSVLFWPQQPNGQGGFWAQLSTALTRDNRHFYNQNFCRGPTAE
Outline: (§1)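 BALB/c male bone marrow macrophages were differentiated 7 days with L929 supernatant (≥99% CD11b+/F4/80+). Cells were plated at 2 × 10^5/well in triplicate, rested overnight, and given compounds at 5 μg/mL for 18 h. They were then stimulated with 100 ng/mL S. minnesota LPS, 10 ng/mL Pam3CSK4 (BLP) or 0.01 μM CpG for 24 h. Supernatant IL-12p40 and IL-6 were measured by ELISA (sensitivity 16 pg/mL).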

TLR2/TLR6 (Mus musculus) [2] = biological target: T2, TLR2/TLR6 (Mus musculus) (UniProt Q9QUN7+Q9EPW9); assay: Inhibition of TLR2/6 in BALB/c mouse BMDM assessed as downregulation of BLP-stimulated IL-6 level at 5 ug/ml preincubated for 18 hrs followed by BLP challenge measured after 24 hrs by ELISA relative to control; type: protein-complex assay; outline: as §1
TLR2/TLR6 (Mus musculus) [3] = biological target: T2, TLR2/TLR6 (Mus musculus); assay: Inhibition of TLR2/6 in BALB/c mouse BMDM assessed as downregulation of BLP-stimulated IL-12p40 level at 5 ug/ml preincubated for 18 hrs followed by BLP challenge measured after 24 hrs by ELISA relative to control; type: protein-complex assay; outline: as §1
[4] = biological target: T3, Toll-like receptor 4 (Mus musculus) (UniProt Q9QUK6); assay: Inhibition of TLR4 in BALB/c mouse BMDM assessed as downregulation of LPS-stimulated IL-6 level at 5 ug/ml preincubated for 18 hrs followed by LPS challenge measured after 24 hrs by ELISA relative to control; outline: as §1
T3 sequence (whole entry): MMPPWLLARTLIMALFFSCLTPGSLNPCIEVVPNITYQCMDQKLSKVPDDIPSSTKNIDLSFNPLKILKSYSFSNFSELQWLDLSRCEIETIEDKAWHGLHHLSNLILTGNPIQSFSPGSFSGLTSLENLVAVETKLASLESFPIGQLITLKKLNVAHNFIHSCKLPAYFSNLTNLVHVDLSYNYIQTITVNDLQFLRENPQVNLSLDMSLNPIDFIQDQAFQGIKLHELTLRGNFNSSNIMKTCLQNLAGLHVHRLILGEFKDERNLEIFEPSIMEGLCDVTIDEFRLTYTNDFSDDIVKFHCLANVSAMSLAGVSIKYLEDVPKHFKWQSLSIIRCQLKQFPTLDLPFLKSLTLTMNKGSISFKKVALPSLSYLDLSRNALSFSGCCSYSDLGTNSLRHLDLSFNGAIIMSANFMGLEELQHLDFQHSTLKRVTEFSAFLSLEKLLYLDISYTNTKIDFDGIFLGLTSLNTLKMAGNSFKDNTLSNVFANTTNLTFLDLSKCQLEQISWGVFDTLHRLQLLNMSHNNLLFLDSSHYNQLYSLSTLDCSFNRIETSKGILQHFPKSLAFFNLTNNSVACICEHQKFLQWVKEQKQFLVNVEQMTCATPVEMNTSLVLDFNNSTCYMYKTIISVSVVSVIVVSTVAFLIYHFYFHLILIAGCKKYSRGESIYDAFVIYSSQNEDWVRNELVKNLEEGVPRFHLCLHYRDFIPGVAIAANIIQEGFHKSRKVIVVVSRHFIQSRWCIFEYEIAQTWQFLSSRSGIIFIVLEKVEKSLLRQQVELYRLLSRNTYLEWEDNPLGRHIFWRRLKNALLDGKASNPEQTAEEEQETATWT

[5] = biological target: T3, Toll-like receptor 4 (Mus musculus); assay: Inhibition of TLR4 in BALB/c mouse BMDM assessed as downregulation of LPS-stimulated IL-12p40 level at 5 ug/ml preincubated for 18 hrs followed by LPS challenge measured after 24 hrs by ELISA relative to control; outline: as §1
[6] = biological target: T1, Toll-like receptor 9 (Mus musculus); assay: Inhibition of TLR9 in BALB/c mouse BMDM assessed as downregulation of CpG-stimulated IL-12p40 level at 5 ug/ml preincubated for 18 hrs followed by CpG challenge measured after 24 hrs by ELISA relative to control; outline: as §1

inhibition [1] | inhibition (TLR2/TLR6 (Mus musculus) [2]) | inhibition (TLR2/TLR6 (Mus musculus) [3]) | inhibition [4] | inhibition [5] | inhibition [6] | Structure (SMILES)
inactive | inactive | inactive | inactive | inactive | inactive | CC[C@H](C)NCCS(=O)(=O)c1ccccc1
inactive | inactive | Active | inactive | inactive | inactive | O=S(=O)(CCN1CCCC1)Cc1ccc(F)cc1
Active | inactive | inactive | Active | inactive | Active | O=S(=O)(CCN1CCCC1)NCc1ccc(F)cc1
inactive | inactive | inactive | inactive | inactive | inactive | O=S(=O)(Cc1ccc(Br)cc1)NCCN1CCOCC1
inactive | inactive | Active | inactive | Active | inactive | COc1ccc2c(CS(=O)(=O)NCCN3CCCC3)cc(=O)oc2c1
inactive | inactive | inactive | inactive | inactive | inactive | CN1CCN(CCS(=O)(=O)c2ccccc2)CC1
inactive | Active | inactive | inactive | inactive | inactive | CN(C)CCNS(=O)(=O)Cc1ccc([N+](=O)[O-])cc1
inactive | inactive | inactive | inactive | inactive | inactive | CN(C)CCN(C)CCS(=O)(=O)c1ccccc1
inactive | inactive | inactive | inactive | inactive | inactive | CN(C)CCS(=O)(=O)NCc1ccc(Br)cc1
inactive | inactive | inactive | Active | inactive | inactive | CN(C)CCCS(=O)(=O)Cc1ccc(Br)cc1
inactive | inactive | inactive | inactive | inactive | inactive | Cc1ccc(CS(=O)(=O)CCCN2CCCC2)cc1
inactive | inactive | Active | inactive | inactive | inactive | CN(C)CCNS(=O)(=O)Cc1ccc(/C=C/c2ccccc2)cc1
inactive | inactive | inactive | inactive | inactive | inactive | Cc1ccc(CS(=O)(=O)CCC[N+](C)(C)C)cc1
inactive | inactive | Active | inactive | inactive | inactive | CC[C@H](C)NCCS(=O)(=O)Cc1ccc(Br)cc1
inactive | inactive | inactive | inactive | inactive | inactive | CN(C)CCNS(=O)(=O)Cc1ccc2ccccc2c1
inactive | inactive | inactive | inactive | Active | inactive | O=S(=O)(CCN1CCCC1)Cc1ccc(Br)cc1
Active | Active | inactive | Active | Active | Active | O=C(Cc1ccccc1)NCCN1CCCC1
inactive | inactive | inactive | inactive | inactive | inactive | O=S(=O)(Cc1ccc(F)cc1)NCCN1CCOCC1
inactive | inactive | inactive | inactive | inactive | inactive | CC[C@@H](C)NCCS(=O)(=O)c1ccccc1
inactive | inactive | inactive | Active | Active | inactive | Cc1ccc(CS(=O)(=O)CCN(C)C)cc1
inactive | inactive | inactive | inactive | inactive | inactive | CN(C)CCN(C)CCS(=O)(=O)Cc1cccc(F)c1
inactive | inactive | inactive | inactive | inactive | inactive | Cc1ccc(CP(=O)(O)OCCCN(C)C)cc1
inactive | Active | inactive | inactive | inactive | inactive | CN(C)CCCNS(=O)(=O)Cc1ccc([N+](=O)[O-])cc1
inactive | inactive | inactive | inactive | inactive | inactive | CN(C)CCCNS(=O)(=O)Cc1ccccc1
